Source: ChEMBL document CHEMBL4732112, “Synthesis and in vitro evaluation of novel spiroketopyrazoles as acetyl-CoA carboxylase inhibitors and potential antitumor agents” (Eur J Med Chem, 2021)
Active and inactive are the calls of the source. No cut-off for these calls is given here.

Tests used:
Acetyl-CoA carboxylase 1 [1] = target: T1, Acetyl-CoA carboxylase 1 (Homo sapiens, UniProt Q13085); assay: Inhibition of recombinant human C-terminal His-tagged ACC1 (1 to 2383 residues) expressed in baculovirus infected Sf9 insect cells at 5 uM preincubated for 15 mins followed by substrate addition and measured after 60 mins by ADP-glo luminescence assay relative to control
Acetyl-CoA carboxylase 1 [2] = target: T1, Acetyl-CoA carboxylase 1; assay: Inhibition of recombinant human C-terminal His-tagged ACC1 (1 to 2383 residues) expressed in baculovirus infected Sf9 insect cells preincubated for 15 mins followed by substrate addition and measured after 60 mins by ADP-glo luminescence assay
Outline: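 Recombinant ACC1 in assay buffer preincubated with inhibitor in DMSO for 15 min at room temperature. Reaction started with substrate mixture and run 60 min at room temperature. Stopped with ADP-Glo reagent for 40 min, then detection reagent for 40 min to convert ADP to ATP, read by luminescence. Mean of two independent experiments.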

MDA-MB-231 = assay: Antiproliferative activity against human MDA-MB-231 cells assessed as cell growth inhibition at 10 uM after 72 hrs by MTT assay relative to control; assay type: functional; conditions: read-out: GI
Outline: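 Cells were DMEM/10% FBS cultures at 37 °C, 5% CO2, seeded at 3×10^3 per well and exposed for 72 h after 24 h attachment. Read-out was MTT with formazan in DMSO and absorbance at 550 nm, expressed as inhibition rate versus control.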

[3] = Cytotoxicity against HUVEC assessed as cell viability at 100 uM after 72 hrs by MTT assay relative to control; assay type: cell-based; conditions: human, HUVEC cells, read-out: Activity
Outline: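 HUVEC kept in RPMI 1640 with 10% FBS at 37 °C, 5% CO2. Seeded at 3×10^3 per well and treated at 100 µM for 72 h after 24 h attachment. Viability by MTT with absorbance at 550 nm, as percent of control. Mean ± SD, n=3.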

Acetyl-CoA carboxylase 1 [4] = target: T1, Acetyl-CoA carboxylase 1; assay: Inhibition of ACC1 in human HepG2 cells assessed as reduction in intracellular triglyceride level measured after 48 hrs by GPO-PAP method; assay type: cell-based; conditions: dose 1-10 µM
Outline: (§1)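 HepG2 cells plated and exposed to the compound at several concentrations for 48 h. Cells washed with PBS, lysed in 1% Triton X-100 and spun 12000 rpm, 4 °C, 15 min. Malonyl-CoA measured by ELISA kit and triglyceride by GPO-POP kit, each normalised to BCA protein. Reported relative to control, mean ± SD, n=3.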

Acetyl-CoA carboxylase 1 [5] = target: T1, Acetyl-CoA carboxylase 1; assay: Inhibition of ACC1 in human HepG2 cells assessed as reduction in intracellular triglyceride level at 10 uM measured after 48 hrs by GPO-PAP method relative to control; assay type: cell-based; outline: as §1
HepG2 [6] = assay: Antiproliferative activity against human HepG2 cells assessed as cell viability at 0.5 uM measured after 5 days in presence of 25 uM palmitate by MTT assay relative to control; assay type: functional; conditions: HepG2, 120 h, time 5 day, read-out: Activity
Outline: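 HepG2 treated with 0.5 μM plus 0, 10 or 25 μM palmitate for 1, 3 and 5 days. Palmitate was complexed with 5% fatty-acid-free BSA from a 5 mM solution, then diluted in serum-free DMEM to final concentration. Viability (% control) by MTT. Mean ± SD, n=3.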

HepG2 [7] = assay: Cell cycle arrest in human HepG2 cells assessed as accumulation at S phase at 1 uM measured after 48 hrs by propidium iodide staining based flow cytometry (reference value: 30.18%); assay type: functional
HepG2 [8] = assay: Cell cycle arrest in human HepG2 cells assessed as accumulation at S phase at 5 uM measured after 48 hrs by propidium iodide staining based flow cytometry (reference value: 30.18%); assay type: functional
HepG2 [9] = assay: Cell cycle arrest in human HepG2 cells assessed as accumulation at G2/M phase at 5 uM measured after 48 hrs by propidium iodide staining based flow cytometry (reference value: 13.58%); assay type: functional
HepG2 [10] = assay: Cell cycle arrest in human HepG2 cells assessed as reduction in CDK4 expression measured after 48 hrs by Western blot analysis; assay type: functional, cell-based; conditions: dose 1-10 µM
Outline: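 HepG2 cells treated for 48 h and lysed. Lysates cleared at 12000 rpm for 15 min and protein measured by BCA. Run on SDS-PAGE, transferred to PVDF, blocked in 5% BSA, primary antibody at 4 °C overnight, then DyLight 800 secondary. Infrared imaging and densitometry against β-actin. Mean ± SD, n=3.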

HepG2 [11] = assay: Induction of apoptosis in human HepG2 cells assessed as nuclear fragmentation at 1 to 10 uM measured after 48 hrs by Hoechst 33258 staining based fluorescence microscopic analysis; assay type: functional, cell-based; conditions: dose 1-10 µM
Outline: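 HepG2 cells exposed to varying concentrations for 48 h in 6-well plates. Stained with Hoechst 33258 in the dark for 20 min, then nuclear morphology inspected by fluorescence microscopy.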

HepG2 [12] = assay: Induction of apoptosis in human HepG2 cells assessed as increase in early apoptotic cells measured after 48 hrs by Annexin V-FITC/propidium iodide staining based flow cytometry; assay type: functional, cell-based; conditions: dose 1-10 µM
Outline: (§2)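 HepG2 cells incubated with the stated concentrations for 48 h, harvested, and stained with Annexin V-FITC and propidium iodide protected from light. Viable, early apoptotic, late apoptotic and necrotic fractions quantified by flow cytometry. Mean ± SD, n=3.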

HepG2 [13] = assay: Induction of apoptosis in human HepG2 cells assessed as increase in late apoptotic cells measured after 48 hrs by Annexin V-FITC/propidium iodide staining based flow cytometry; assay type: functional, cell-based; conditions: dose 1-10 µM; outline: as §2
HepG2 [14] = assay: Induction of apoptosis in human HepG2 cells assessed as early apoptotic cells at 1 uM measured after 48 hrs by Annexin V-FITC/propidium iodide staining based flow cytometry (reference value: 4.03%); assay type: functional; outline: as §2
HepG2 [15] = assay: Induction of apoptosis in human HepG2 cells assessed as early apoptotic cells at 5 uM measured after 48 hrs by Annexin V-FITC/propidium iodide staining based flow cytometry (reference value: 4.03%); assay type: functional; outline: as §2
HepG2 [16] = assay: Induction of apoptosis in human HepG2 cells assessed as late apoptotic cells at 5 uM measured after 48 hrs by Annexin V-FITC/propidium iodide staining based flow cytometry (reference value: 0.19%); assay type: functional; outline: as §2
HepG2 [17] = assay: Induction of apoptosis in human HepG2 cells assessed as necrotic cells at 10 uM measured after 48 hrs by Annexin V-FITC/propidium iodide staining based flow cytometry (reference value: 0.22%); assay type: functional; outline: as §2
HepG2 [18] = assay: Induction of apoptosis in human HepG2 cells assessed as increase in PARP cleavage at 1 to 10 uM measured after 48 hrs by Western blot analysis; assay type: functional, cell-based; conditions: dose 1-10 µM
Outline: (§3)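 Western blots for Bcl-2, Bax, cleaved caspase-3 and cleaved PARP in HepG2 cells after 48 h treatment (1, 5, 10 μM for PARP). Lysates cleared, protein quantified by BCA, run on SDS-PAGE to PVDF, blocked in 5% BSA, primary overnight at 4 °C, DyLight 800 secondary. Infrared scanning and densitometry normalized to β-actin. Mean ± SD, n=3.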

HepG2 [19] = assay: Induction of apoptosis in human HepG2 cells assessed as reduction in Bcl2 expression measured after 48 hrs by Western blot analysis; assay type: functional, cell-based; conditions: dose 1-10 µM; outline: as §3
HepG2 [20] = assay: Antiproliferative activity against human HepG2 cells assessed as reduction in cell viability measured after 72 hrs in presence of doxorubicin by MTT assay; assay type: functional, cell-based; conditions: dose 0.0875-1.4 µM
HepG2 [21] = assay: Antiproliferative activity against human HepG2 cells assessed as combination index at 1.4 uM measured after 72 hrs in presence of 2.8 uM doxorubicin by MTT assay; assay type: functional

For `CC(C)(C)n1cc2c(n1)C(=O)CC1(CCN(C(=O)c3cc(-c4ccncc4)nc4ccccc34)CC1)O2`, the inhibition (Acetyl-CoA carboxylase 1 [1]) was 100%, the IC50 (Acetyl-CoA carboxylase 1 [2]) was 11.3 nM and the inhibition of growth at 10 µM (MDA-MB-231) was 72.2%. The viability at 72 h, 100 µM [3] was 95.2%, the inhibition (Acetyl-CoA carboxylase 1 [4]) was “Dose-dependent effect” and the inhibition (Acetyl-CoA carboxylase 1 [5]) was 36.7%. It also gave a viability at 0.5 µM (HepG2 [6]) of 87.1%, an Activity (HepG2 [7]) of 21.46% and an Activity (HepG2 [8]) of 14.71%. The Activity (HepG2 [9]) was 6.46%, the Activity (HepG2 [10]) was “Dose-dependent effect” and the Activity (HepG2 [11]) was “Active”. The Activity (HepG2 [12]) was “Dose-dependent effect”, the Activity (HepG2 [13]) was “Dose-dependent effect” and the Activity (HepG2 [14]) was 11.6%. The Activity (HepG2 [15]) was 18.9%, the Activity (HepG2 [16]) was 32.6% and the Activity (HepG2 [17]) was 0.64%. For the same molecule, the Activity (HepG2 [18]) was “Active”, the Activity (HepG2 [19]) was “Dose-dependent effect” and the Activity (HepG2 [20]) was “Dose-dependent effect”. The CI (HepG2 [21]) was 0.366.
